Shown are actives, neighbours in structure and some others; about 1.9% of the full set was active somewhere.
TDP2 absorb = TDP2 (human) inhibition, absorbance primary screen | inhibition, % at 12.8 µM | recombinant TDP2, T5PNP hydrolysis, p-nitrophenol absorbance 415 nm | O95551 | AID 720702 | 370,000 tested, 0.34% active;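 active means inhibition above the mean of all tested compounds plus 3 SD, set per campaign, cut at about 25% in these data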;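 further: 0% = DMSO with enzyme and 100% = buffer with substrate but no TDP2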
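Assay system: Recombinant human TDP2 | Quantity: 120 nM TDP2 per well | Incubation: 2 h at 37 °C | Signal: Epi absorbance | Evaluation: Percent inhibition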
NSD2 HMT inh = inhibitors of human histone methyltransferase NSD2; O96028; inhibition, % at 12.5 µM; 310,000 tested, 0.54% active; NSD2 peptide methylation, AlphaScreen, 120 min; in the data active means inhibition above about 50%
LEDGF integ inh = blocks HIV-1 LEDGF/p75-dependent DNA integration. TR-FRET IN-LEDGF/p75 DNA integration, Eu/Cy5. inhibition, % at 3.7 µM. 370,000 tested, 0.64% active. AID 743269;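 active means inhibition above the screen-wide mean plus 3 SD, cut at about 13% in these data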;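 further: signal is the Cy5 over europium emission ratio at 671 and 618 nm; 0% = plate median of compound wells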
UHRF1 binding = blocks human UHRF1 binding to methylated DNA. Q96T88. UHRF1 binding to methylated oligo, TR-FRET. inhibition, % at 4.4 µM. 370,000 tested, 0.75% active. AID 687016; in the data active means inhibition above about 21%;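 further: UHRF1 SRA domain binding a hemimethylated CpG hairpin DNA probe; 0% = median of test compound wells and 100% = reference inhibitor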
MBD2 DNA inh = blocks human MBD2 binding to methylated DNA | inhibition, % at 4.4 µM | AID 686964 | TR-FRET, MBD2 binding to methylated oligonucleotide | 370,000 tested, 0.31% active; in the data active means inhibition above about 13%
Target sequence (Q9UBB5 whole entry, looked up): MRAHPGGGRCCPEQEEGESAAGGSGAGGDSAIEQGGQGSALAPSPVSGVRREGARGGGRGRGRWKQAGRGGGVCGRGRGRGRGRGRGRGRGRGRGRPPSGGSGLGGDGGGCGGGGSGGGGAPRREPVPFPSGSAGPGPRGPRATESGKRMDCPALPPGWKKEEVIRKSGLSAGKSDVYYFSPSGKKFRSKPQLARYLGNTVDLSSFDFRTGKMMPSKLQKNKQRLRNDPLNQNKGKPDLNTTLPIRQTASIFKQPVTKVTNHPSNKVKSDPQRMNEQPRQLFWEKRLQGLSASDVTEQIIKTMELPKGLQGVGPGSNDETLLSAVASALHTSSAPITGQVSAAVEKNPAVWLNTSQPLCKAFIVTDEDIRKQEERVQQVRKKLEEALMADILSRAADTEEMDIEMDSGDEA
CASP6 VEID inh = blocks human caspase-6 cleavage activity. purified caspase-6, Z-VEID-R110 cleavage fluorescence. P55212. 350,000 tested, 0.53% active. inhibition, % at 12.5 µM;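 active means mean inhibition across replicates at least about 35%, with every replicate also reaching that limit, limit read from the data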;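 further: 0% = median of neutral control wells and 100% = no fluorescence left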
* = called active by the depositor; . = no result given.

SMILES | TDP2 absorb | NSD2 HMT inh | LEDGF integ inh | UHRF1 binding | MBD2 DNA inh | CASP6 VEID inh
C/C(CC(=O)NCCCN1CCOCC1)=N\NC(=O)COc1ccc(C)cc1 | -1 | -1 | 0 | -6 | -7 | -21
CCc1ccc2c(c1)C(C)=CC(C)(C)N2 | 0 | 0 | 4 | -1 | 3 | .
CCOC(=O)CCCCC(=O)c1[nH]c(=O)[nH]c1CSc1nc(-c2ccccc2)c(C#N)c(=O)[nH]1 | 16 | 15 | 15* | -2 | -1 | .
CNC[C@H]1OCCCC[C@H](C)Oc2ccc(N(C)C)cc2C(=O)N([C@H](C)CO)C[C@H]1C | . | . | . | . | . | 1
COc1ccc(NC(=S)Nc2ccc(C)c(Cl)c2)cc1OC | 6 | 4 | 1 | -3 | -5 | -2
COc1ccc(CNC(=O)c2cc(S(=O)(=O)N3CCCCC3)ccc2N2CCOCC2)cc1OC | -2 | -3 | -3 | 30* | 1 | -1
O=C1C(Cl)=C(N2CCN(c3ccccc3[N+](=O)[O-])CC2)C(=O)c2ccccc21 | 62* | . | 13 | -10 | -29 | 2
CN1C(=O)CCS(=O)(=O)C1c1ccc(Cl)c(Cl)c1 (stereo not drawn) | -11 | 0 | 2 | 0 | 3 | 57*
C=C[C@]1(C)C=C2C(=O)[C@@]3(O)OC(=O)[C@@]4(CCCC(C)(C)[C@H]34)[C@@]2(O)CC1 | -3 | . | -9 | -2 | -6 | 37*
C[C@@H]1CCCCO[C@H](CN(C)Cc2ccccc2)[C@H](C)CN([C@H](C)CO)C(=O)c2cc(N(C)C)ccc2O1 | . | . | . | . | . | 0
O=C(c1ccccn1)N1CC2(C1)[C@H](c1ccccc1)[C@@H](CO)N2C(=O)C1CCC1 | . | . | . | . | . | 0
O=C1CNC[C@H]2[C@@H](c3ccc(C#CC4CCCC4)cc3)[C@H](CO)N12 | . | . | . | . | . | 4
Cc1ccc2nc(-c3ccco3)c(CC(C)(C)C)n2c1 | -6 | . | 10 | 23* | 0 | 27
Cc1noc(C)c1NC(=O)Nc1ccc2c(c1)CC(=O)N([C@@H](C)CO)C[C@H](C)[C@@H](CN(C)Cc1ccc(C(=O)O)cc1)O2 | . | . | . | . | . | 1
COc1ccccc1-c1cn(CC[C@H]2CC[C@@H](NC(=O)C3CC3)[C@H](CO)O2)nn1 | . | . | . | . | . | -2
C/C=C/c1ccc([C@@H]2[C@H](CO)N(C(=O)C3CCCC3)C23CN(S(C)(=O)=O)C3)cc1 | . | . | . | . | . | 58*
COc1ccccc1-c1ccc2c(c1)O[C@@H](CN(C)C(=O)c1cccnc1)[C@@H](C)CN([C@@H](C)CO)S2(=O)=O | . | . | . | . | . | 5
C[C@H](CS)C(=O)N1CCC[C@H]1C(=O)O | 7 | . | 84* | 1 | 3 | 3
CCC(=O)N(C)C[C@H]1Oc2ncc(-c3cccc(OC)c3)cc2C(=O)N([C@H](C)CO)C[C@H]1C | . | . | . | . | . | -1
COc1ccc(N2CCN(c3ccc4nnc(CCC(=O)Nc5ccc(C)cc5)n4n3)CC2)cc1 | 2 | . | 0 | 21* | 4 | -1
C/C(=N/NC(N)=S)c1cc2ccc(O)cc2oc1=O | 15 | 18 | -1 | -11 | -15 | 42*
Cc1ccccc1N1C(=O)Cc2ccccc2C1=O | -3 | 5 | 4 | -2 | -7 | 54*
CC(C)n1nc(C(=O)Nc2nc3ccccc3[nH]2)c2ccccc2c1=O | 2 | 3 | -4 | 98* | 3 | 1
O=C(O)c1cccc(-n2cccc2/C=C2\SC(=O)N(Cc3ccccc3F)C2=O)c1 | 0 | 10 | 0 | 5 | 2 | 86*
CCCN(C)C[C@@H]1Oc2cc(C#CC3CCCC3)ccc2S(=O)(=O)N([C@@H](C)CO)C[C@H]1C | . | . | . | . | . | 2
COc1ccc(C(CNC(=O)c2ccc(S(=O)(=O)Nc3ccc(F)cc3)cc2)N(C)C)cc1 (stereo not drawn) | -10 | 0 | 2 | -3 | -4 | -3
O=C(COC(=O)c1ccccc1OCc1ccccc1Cl)NC1CCS(=O)(=O)C1 (stereo not drawn) | 6 | 0 | 4 | 7 | -3 | 61*
O=C(/C(=C(\[O-])c1ccccc1)[n+]1ccc2ccccc2c1)c1ccc(Cl)cc1 | -4 | 5 | 0 | 25* | 2 | .
Cc1cc(C)c2nc(NNC(=O)c3ccc(S(=O)(=O)N4CCc5ccccc5C4)cc3)sc2c1 | -11 | . | 20* | -3 | -2 | 0
C[C@H](CO)N1C[C@H](C)[C@H](CN(C)S(=O)(=O)c2cn(C)cn2)OCCCC[C@H](C)Oc2ccc(NC(=O)C3CCCCC3)cc2C1=O | . | . | . | . | . | 1

Screens: PubChem, several laboratories
